Test results: ChEMBL document CHEMBL1149737, “Brominated polyacetylenic acids from the marine sponge Xestospongia muta: inhibitors of HIV protease” (J Nat Prod, 1992)
The source made the active and inactive calls. The rule behind the calls is not given here.

Legend:
[1] = biological target: T1, ATP-citrate synthase (Rattus norvegicus) (UniProt P16638); assay: Inhibition of rat ATP citrate lyase at 100 ug/ml
T1 sequence (whole entry): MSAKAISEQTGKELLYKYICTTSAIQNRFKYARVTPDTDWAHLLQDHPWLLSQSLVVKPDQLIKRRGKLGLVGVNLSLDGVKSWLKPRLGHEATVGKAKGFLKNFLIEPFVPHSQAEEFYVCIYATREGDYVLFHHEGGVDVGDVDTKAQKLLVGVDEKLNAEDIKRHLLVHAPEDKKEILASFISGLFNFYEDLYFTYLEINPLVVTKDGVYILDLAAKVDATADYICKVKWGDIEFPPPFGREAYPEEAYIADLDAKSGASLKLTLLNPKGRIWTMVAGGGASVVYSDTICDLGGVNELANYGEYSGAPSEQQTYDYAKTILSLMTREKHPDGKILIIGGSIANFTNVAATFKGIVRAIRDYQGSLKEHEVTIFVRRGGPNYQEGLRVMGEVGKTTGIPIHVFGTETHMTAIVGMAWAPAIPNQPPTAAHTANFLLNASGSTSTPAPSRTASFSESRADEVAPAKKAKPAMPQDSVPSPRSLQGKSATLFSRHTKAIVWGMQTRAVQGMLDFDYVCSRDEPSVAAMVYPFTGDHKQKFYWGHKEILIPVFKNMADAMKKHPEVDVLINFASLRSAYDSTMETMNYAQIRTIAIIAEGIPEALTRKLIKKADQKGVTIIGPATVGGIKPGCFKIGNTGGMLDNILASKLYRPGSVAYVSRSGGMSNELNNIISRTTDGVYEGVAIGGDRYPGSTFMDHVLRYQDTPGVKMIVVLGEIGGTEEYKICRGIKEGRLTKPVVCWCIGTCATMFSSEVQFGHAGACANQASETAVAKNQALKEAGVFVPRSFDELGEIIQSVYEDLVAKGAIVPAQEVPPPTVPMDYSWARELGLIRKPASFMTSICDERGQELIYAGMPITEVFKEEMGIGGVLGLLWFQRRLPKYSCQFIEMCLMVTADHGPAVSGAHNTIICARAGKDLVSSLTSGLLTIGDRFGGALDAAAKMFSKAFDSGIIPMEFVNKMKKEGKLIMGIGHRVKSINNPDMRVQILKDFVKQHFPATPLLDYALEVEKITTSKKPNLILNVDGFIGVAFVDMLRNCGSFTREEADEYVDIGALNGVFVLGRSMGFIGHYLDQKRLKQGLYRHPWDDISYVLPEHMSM

Sus scrofa = organism: Sus scrofa; assay: Inhibition of pig malic dehydrogenase at 100 ug/ml
MOLT-4 = assay: Cytotoxicity against human MOLT4 cells; type: functional, cell-based
Protease = Protease (Human immunodeficiency virus 1, UniProt Q9YQ12); assay: Inhibition of HIV1 protease-mediated proteolysis of rabbit muscle lactate dehydrogenase by spectrophotometry; type: single protein
Protease, sequence (Q9YQ12 whole entry): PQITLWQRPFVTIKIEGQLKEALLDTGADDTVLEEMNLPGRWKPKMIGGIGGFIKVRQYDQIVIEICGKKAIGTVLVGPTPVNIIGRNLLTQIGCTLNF
How it was run: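 Purified HIV-1 protease (0.8 µg) with rabbit muscle LDH (0.5–2 mg/ml) in 80 mM Na acetate pH 4.7, 1 mM EDTA, 1 mM DTT, 0.2 M NaCl, 37°, 10–60 min. Aliquots were diluted into 0.1 M K phosphate pH 7.0, 30 min RT. Residual LDH was read as NADH loss at 340 nm (7.6 mM pyruvate, 0.2 mM NADH, 37°) from initial slopes. Controls lacked protease.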

SMILES | Activity [1] | Activity (Sus scrofa) | Activity (MOLT-4) | IC50 (Protease)
O=C(O)CCCC#CC#C/C=C/CC/C=C/C#C/C=C/Br | inactive | inactive | Active | 6 µM
O=C(O)CCCC#CC#C/C=C/CCCCCC/C=C/Br | inactive | inactive | Active | 12 µM
O=C(O)CCCC#CC#C/C=C/CCCC/C=C/C#CBr | inactive | inactive | Active | 7 µM
O=C(O)CCCC#C/C=C/CCCC/C=C/C#C/C=C/Br | inactive | inactive | Active | 10 µM
O=C(O)CCCC#CC#C/C=C/CCCCC#C/C=C/Br | inactive | inactive | Active | 8 µM
COC(=O)CCCC#CC#C/C=C/CCCCCC/C=C/Br | inactive | inactive | Active | 10 µM
